Reference: paper PMC9291915 (British Journal of Clinical Pharmacology, 2021)

Experiments:
CYP3A4 = CYP3A4 (Homo sapiens, UniProt P08684); assay: Cytochrome P450 inhibition; assay type: in vitro ADME
In short: (§1)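 Human liver microsomes (0.25 mg/mL final) were pre-incubated with the test compound at six concentrations (40 to 10 000, in water) for 30 min without or with NADPH, or with 0 min pre-incubation. Probe substrate and NADPH (1 mM) were then added (final DMSO 0.05%) and incubated 5 min at 37 °C. Isoform-specific time-dependent inhibitors served as positive controls. IC50 per condition was derived from the decrease in metabolite formation versus vehicle control.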

CYP2C19 = CYP2C19 (Homo sapiens, UniProt P33261); assay: Cytochrome P450 inhibition; assay type: in vitro ADME
CYP2C19, sequence (P33261 whole entry): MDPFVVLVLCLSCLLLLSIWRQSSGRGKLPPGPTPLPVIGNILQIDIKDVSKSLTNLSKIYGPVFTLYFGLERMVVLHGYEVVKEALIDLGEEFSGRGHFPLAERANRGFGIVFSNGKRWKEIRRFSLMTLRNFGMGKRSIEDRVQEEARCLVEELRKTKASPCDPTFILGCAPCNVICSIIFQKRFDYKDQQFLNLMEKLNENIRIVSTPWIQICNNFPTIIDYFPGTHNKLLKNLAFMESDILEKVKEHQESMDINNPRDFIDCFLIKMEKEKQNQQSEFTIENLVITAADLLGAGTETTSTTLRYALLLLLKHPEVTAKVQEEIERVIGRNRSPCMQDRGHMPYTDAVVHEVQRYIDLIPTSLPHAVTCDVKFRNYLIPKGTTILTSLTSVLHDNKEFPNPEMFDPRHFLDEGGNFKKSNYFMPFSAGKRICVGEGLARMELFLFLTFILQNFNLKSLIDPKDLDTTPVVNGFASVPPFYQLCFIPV
In short: as §1

CYP1A2 = target: T1, CYP1A2 (Homo sapiens, UniProt P05177); assay: Cytochrome P450 inhibition; assay type: in vitro ADME; details: substrate phenacetin; any pre-incubation condition
T1 sequence (P05177 1-516): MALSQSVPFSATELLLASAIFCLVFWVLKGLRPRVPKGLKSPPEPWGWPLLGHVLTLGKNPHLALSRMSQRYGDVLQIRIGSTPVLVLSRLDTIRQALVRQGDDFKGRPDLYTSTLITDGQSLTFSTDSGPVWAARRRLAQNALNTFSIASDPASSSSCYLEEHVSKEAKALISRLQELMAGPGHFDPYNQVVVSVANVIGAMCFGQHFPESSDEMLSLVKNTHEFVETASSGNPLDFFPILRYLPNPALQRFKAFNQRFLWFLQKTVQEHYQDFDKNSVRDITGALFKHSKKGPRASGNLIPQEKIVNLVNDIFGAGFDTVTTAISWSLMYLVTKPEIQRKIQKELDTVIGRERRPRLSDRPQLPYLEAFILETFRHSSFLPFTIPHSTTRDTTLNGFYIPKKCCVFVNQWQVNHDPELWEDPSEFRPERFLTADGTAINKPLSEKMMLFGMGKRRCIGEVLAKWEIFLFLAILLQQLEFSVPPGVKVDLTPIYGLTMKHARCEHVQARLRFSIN
In short: as §1

CYP2B6 = target: T2, CYP2B6 (Homo sapiens, UniProt P20813); assay: Cytochrome P450 inhibition; assay type: in vitro ADME; details: substrate bupropion; any pre-incubation condition
T2 sequence (P20813 1-491): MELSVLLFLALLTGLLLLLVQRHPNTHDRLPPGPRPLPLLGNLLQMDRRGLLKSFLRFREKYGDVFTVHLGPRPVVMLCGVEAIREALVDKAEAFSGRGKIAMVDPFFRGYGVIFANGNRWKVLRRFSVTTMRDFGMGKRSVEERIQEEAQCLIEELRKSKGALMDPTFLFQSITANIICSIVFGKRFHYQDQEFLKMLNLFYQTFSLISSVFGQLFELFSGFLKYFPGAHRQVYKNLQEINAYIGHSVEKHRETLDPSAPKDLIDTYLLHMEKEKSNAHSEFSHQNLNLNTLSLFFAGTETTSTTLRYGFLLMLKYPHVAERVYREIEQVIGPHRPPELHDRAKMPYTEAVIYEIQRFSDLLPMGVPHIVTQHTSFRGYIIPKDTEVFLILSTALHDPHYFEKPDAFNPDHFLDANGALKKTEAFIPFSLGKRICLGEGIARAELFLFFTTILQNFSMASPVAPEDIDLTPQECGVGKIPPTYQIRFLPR
In short: as §1

CYP2C8 = target: T3, CYP2C8 (Homo sapiens, UniProt P10632); assay: Cytochrome P450 inhibition; assay type: in vitro ADME; details: substrate paclitaxel; any pre-incubation condition
T3 sequence (P10632 1-490): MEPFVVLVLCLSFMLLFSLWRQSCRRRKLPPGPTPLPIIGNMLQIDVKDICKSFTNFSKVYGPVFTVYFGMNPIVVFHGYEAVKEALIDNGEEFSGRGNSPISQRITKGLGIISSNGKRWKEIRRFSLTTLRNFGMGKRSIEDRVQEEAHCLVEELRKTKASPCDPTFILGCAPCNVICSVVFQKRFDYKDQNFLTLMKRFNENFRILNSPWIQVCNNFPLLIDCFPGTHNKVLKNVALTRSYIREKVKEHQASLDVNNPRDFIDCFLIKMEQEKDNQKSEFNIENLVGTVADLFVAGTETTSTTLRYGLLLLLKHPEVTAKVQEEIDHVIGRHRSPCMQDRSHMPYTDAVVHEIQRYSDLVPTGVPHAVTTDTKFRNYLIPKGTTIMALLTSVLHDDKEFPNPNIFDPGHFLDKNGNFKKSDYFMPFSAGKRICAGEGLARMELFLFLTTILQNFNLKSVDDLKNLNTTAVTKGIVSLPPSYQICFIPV
In short: as §1

CYP2C9 = CYP2C9 (Homo sapiens, UniProt P11712); assay: Cytochrome P450 inhibition; assay type: in vitro ADME; details: substrate diclofenac; any pre-incubation condition
CYP2C9, sequence (P11712 whole entry): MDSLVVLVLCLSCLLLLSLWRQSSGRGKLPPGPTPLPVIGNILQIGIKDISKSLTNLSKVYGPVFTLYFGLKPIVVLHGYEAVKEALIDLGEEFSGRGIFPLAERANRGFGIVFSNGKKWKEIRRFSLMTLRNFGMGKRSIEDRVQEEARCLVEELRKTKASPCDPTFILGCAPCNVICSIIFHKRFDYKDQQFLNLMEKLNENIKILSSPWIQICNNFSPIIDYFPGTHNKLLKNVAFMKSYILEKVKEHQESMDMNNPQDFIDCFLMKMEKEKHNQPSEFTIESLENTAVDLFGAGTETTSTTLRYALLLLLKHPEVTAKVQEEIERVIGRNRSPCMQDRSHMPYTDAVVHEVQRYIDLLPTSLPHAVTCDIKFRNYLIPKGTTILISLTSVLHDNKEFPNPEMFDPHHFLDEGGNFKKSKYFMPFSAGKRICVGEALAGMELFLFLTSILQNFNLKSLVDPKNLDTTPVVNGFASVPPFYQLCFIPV
In short: as §1

CYP2D6 = CYP2D6 (Homo sapiens, UniProt P10635); assay: Cytochrome P450 inhibition; assay type: in vitro ADME; details: substrate dextromethorphan; any pre-incubation condition
CYP2D6, sequence (P10635 whole entry): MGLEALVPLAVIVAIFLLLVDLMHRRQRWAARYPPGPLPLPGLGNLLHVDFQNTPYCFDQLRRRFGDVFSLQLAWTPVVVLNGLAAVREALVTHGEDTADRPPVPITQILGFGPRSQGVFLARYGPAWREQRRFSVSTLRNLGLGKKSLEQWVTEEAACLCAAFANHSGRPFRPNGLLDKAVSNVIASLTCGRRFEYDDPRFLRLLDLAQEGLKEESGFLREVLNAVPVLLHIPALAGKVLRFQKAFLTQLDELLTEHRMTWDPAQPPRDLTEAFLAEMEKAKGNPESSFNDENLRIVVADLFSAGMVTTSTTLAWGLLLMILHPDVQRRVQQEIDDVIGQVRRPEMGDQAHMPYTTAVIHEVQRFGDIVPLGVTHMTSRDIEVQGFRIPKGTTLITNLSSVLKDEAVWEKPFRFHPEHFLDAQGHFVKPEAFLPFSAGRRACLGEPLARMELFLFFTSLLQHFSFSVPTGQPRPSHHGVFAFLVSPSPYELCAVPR
In short: as §1

P-gp = P-gp (Homo sapiens, UniProt P08183); assay type: in vitro ADME
P-gp, sequence (P08183 whole entry): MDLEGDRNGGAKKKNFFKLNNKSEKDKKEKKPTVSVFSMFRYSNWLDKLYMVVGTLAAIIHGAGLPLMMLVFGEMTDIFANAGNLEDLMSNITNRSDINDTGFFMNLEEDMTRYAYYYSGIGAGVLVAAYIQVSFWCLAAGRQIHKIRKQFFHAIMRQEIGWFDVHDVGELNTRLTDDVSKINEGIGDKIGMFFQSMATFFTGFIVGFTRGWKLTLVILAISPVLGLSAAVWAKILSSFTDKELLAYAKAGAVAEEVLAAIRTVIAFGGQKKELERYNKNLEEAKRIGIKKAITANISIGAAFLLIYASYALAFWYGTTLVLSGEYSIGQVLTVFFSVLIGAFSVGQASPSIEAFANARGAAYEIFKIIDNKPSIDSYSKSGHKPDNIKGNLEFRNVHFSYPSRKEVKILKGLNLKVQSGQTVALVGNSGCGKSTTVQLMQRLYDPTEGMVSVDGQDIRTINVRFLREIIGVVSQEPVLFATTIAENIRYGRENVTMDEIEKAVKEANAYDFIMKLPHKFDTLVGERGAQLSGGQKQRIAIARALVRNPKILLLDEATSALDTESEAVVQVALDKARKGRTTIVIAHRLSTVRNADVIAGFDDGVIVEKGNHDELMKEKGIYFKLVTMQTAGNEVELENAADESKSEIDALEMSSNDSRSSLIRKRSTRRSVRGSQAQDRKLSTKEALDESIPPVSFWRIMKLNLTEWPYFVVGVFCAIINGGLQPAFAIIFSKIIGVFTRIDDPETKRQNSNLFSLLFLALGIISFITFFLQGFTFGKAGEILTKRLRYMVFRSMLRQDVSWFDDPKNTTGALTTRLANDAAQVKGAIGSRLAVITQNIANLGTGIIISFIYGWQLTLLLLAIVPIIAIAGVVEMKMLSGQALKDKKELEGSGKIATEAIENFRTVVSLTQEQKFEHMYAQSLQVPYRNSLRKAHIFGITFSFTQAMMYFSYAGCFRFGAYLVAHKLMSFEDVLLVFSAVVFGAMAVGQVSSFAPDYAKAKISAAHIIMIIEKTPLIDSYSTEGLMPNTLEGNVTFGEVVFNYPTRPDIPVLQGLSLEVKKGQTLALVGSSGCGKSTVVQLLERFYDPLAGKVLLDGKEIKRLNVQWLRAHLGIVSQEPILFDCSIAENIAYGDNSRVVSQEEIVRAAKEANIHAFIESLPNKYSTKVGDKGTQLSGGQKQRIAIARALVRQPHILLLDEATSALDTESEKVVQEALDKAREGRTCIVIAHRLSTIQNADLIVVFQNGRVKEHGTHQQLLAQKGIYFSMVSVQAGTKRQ
In short: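 Bidirectional transport of loperamide was measured in a cell test system without and with a concentration range of the test compound; cyclosporin A was the control inhibitor. Papp = (dQ/dt)/(A×C0). Per replicate, A→B Papp was subtracted from B→A Papp to give net secretory flux. This was expressed as % of mean vehicle-control activity and fitted for IC50. Ki = IC50/(1+[S]×fu/Km), using loperamide Km 36.2.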

[1] = Clinical pharmacokinetics of treosulfan in plasma and urine; assay type: in vivo, human; details: for AUC / half-life: human, plasma, intravenous; for AUC: 14 g/m^2, AUC; for half-life: 14 g/m^2, apparent half‐life, median
[2] = cited from earlier work
[3] = cited from earlier work; remark: listed apart in the source
[4] = cited from earlier work; remark: listed apart in the source

CYP3A4, sequence (P08684 whole entry, canonical isoform): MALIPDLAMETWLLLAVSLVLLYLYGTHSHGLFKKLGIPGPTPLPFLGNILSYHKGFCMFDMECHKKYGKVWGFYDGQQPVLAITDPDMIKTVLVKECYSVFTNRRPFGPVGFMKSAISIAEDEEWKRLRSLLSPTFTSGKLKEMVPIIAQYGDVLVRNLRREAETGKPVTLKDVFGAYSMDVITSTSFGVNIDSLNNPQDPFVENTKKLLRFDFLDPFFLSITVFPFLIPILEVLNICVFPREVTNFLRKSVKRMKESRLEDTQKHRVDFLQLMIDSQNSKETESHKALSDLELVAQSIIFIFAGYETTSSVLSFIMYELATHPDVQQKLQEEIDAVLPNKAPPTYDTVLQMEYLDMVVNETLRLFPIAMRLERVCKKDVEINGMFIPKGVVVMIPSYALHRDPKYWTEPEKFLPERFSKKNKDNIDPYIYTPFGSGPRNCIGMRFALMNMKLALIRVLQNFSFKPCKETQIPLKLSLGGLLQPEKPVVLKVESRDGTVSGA

With `CS(=O)(=O)OC[C@H](O)[C@@H](O)COS(C)(=O)=O` [treosulfan, L‐threitol‐1,4‐bis‐methanesulfonate] the IC50 (CYP3A4) was 1870 µM, the Ki (CYP3A4) was 1210 µM and the “inhibition of CYP3A4 using testosterone as the substrate” value (CYP3A4; 40 to 10 000 μM treosulfan, any pre-incubation condition) was “did not inhibit”. For the same compound, the IC50 (CYP2C19) was 972 µM, the Ki (CYP2C19) was 778 µM and the “inhibition of CYP1A2” value (CYP1A2) was “did not inhibit”. The “inhibition of CYP2B6” value (CYP2B6) was “did not inhibit”, the “inhibition of CYP2C8” value (CYP2C8) was “did not inhibit” and the “inhibition of CYP2C9” value (CYP2C9) was “did not inhibit”. The “inhibition of CYP2D6” value (CYP2D6) was “did not inhibit”, the Ki (P-gp) was 1770 µM and the IC50 (P-gp; human, in vitro cell test system (cell line not given), probe loperamide) was over 1000 µM. For the same compound, the AUC ([1]; day −4, patients) was 1450 µg·h/mL, the AUC ([1]; day −6, patients) was 1420 µg·h/mL and the half-life ([1]; day −4, patients) was 1.93 h. For the same compound, the half-life ([1]; day −6, patients) was 1.86 h, the “administered dose excreted in urine” value ([1]; patients) was “About 40%” and the “rate at which dose was excreted in urine” value ([1]; patients, CV% = 31.98%) was 130.38 mL/min. The “Log P O:W” value [2] was −1.58, the “B:P (blood‐plasma ratio)” value [3] was 0.88 and the “GFR fraction, literature” value [4] was “Estimated (literature[20]: 0.41 ± 0.22)”.
